# Test results published in ChEMBL document CHEMBL1287747, “Highly active antimycobacterial derivatives of benzoxazine” (2010).
# Tested on: Mycobacterium tuberculosis
# Test: Antimycobacterial activity against Mycobacterium tuberculosis CNCTC My 331/88 after 21 days by microdilution method
# Format: functional
# Settings: CNCTC My 331/88, 504 h
# Procedure, shortened: (§1)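 Strains from the Czech National Collection of Type Cultures, tested by dilution micromethod in Šula semisynthetic medium. Incubated at 37 °C and read at 14 and 21 days. MIC is the lowest concentration inhibiting growth.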
row,Compound,MIC [µM]
1,CC(C)c1ccc(-n2c(=O)oc3ccc(Br)cc3c2=O)cc1,4
2,CC(C)c1ccc(-n2c(=O)oc3ccc(Cl)cc3c2=O)cc1,8
3,CC(C)c1ccc(-n2c(=O)oc3cc(Cl)ccc3c2=O)cc1,4
4,CC(C)(C)c1ccc(-n2c(=S)oc3cc(Cl)ccc3c2=S)cc1,0.5
5,CC(C)(C)c1ccc(-n2c(=S)oc3ccc(F)cc3c2=S)cc1,0.5
6,CCC(C)c1ccc(-n2c(=O)oc3ccc(Br)cc3c2=O)cc1 (stereo unspecified),8
7,CCC(C)c1ccc(-n2c(=O)oc3ccc(Cl)cc3c2=O)cc1 (stereo unspecified),8

# Tested on: Mycobacterium avium
# Test: Antimycobacterial activity against Mycobacterium avium CNCTC My 330/88 after 14 days by microdilution method
# Format: functional
# Settings: CNCTC My 330/88, 336 h
# Procedure, shortened: as §1
row,Compound,MIC [µM]
1,CC(C)c1ccc(-n2c(=O)oc3ccc(Br)cc3c2=O)cc1,8
2,CC(C)c1ccc(-n2c(=O)oc3ccc(Cl)cc3c2=O)cc1,32
3,CC(C)c1ccc(-n2c(=O)oc3cc(Cl)ccc3c2=O)cc1,8
4,CC(C)(C)c1ccc(-n2c(=S)oc3cc(Cl)ccc3c2=S)cc1,2
5,CC(C)(C)c1ccc(-n2c(=S)oc3ccc(F)cc3c2=S)cc1,0.5
6,CCC(C)c1ccc(-n2c(=O)oc3ccc(Br)cc3c2=O)cc1 (stereo unspecified),16
7,CCC(C)c1ccc(-n2c(=O)oc3ccc(Cl)cc3c2=O)cc1 (stereo unspecified),32

# Tested on: Mycobacterium kansasii
# Test: Antimycobacterial activity against Mycobacterium kansasii CNCTC My 235/80 after 14 days by microdilution method
# Format: functional
# Settings: CNCTC My 235/80, 336 h
# Procedure, shortened: as §1
row,Compound,MIC [µM]
1,CC(C)c1ccc(-n2c(=O)oc3ccc(Br)cc3c2=O)cc1,8
2,CC(C)c1ccc(-n2c(=O)oc3ccc(Cl)cc3c2=O)cc1,8
3,CC(C)c1ccc(-n2c(=O)oc3cc(Cl)ccc3c2=O)cc1,8
4,CC(C)(C)c1ccc(-n2c(=S)oc3cc(Cl)ccc3c2=S)cc1,2
5,CC(C)(C)c1ccc(-n2c(=S)oc3ccc(F)cc3c2=S)cc1,8
6,CCC(C)c1ccc(-n2c(=O)oc3ccc(Br)cc3c2=O)cc1 (stereo unspecified),8
7,CCC(C)c1ccc(-n2c(=O)oc3ccc(Cl)cc3c2=O)cc1 (stereo unspecified),16

# Tested on: Mycobacterium kansasii
# Test: Antimycobacterial activity against Mycobacterium kansasii CNCTC My 235/80 after 21 days by microdilution method
# Format: functional
# Settings: CNCTC My 235/80, 504 h
# Procedure, shortened: as §1
row,Compound,MIC [µM]
1,CC(C)c1ccc(-n2c(=O)oc3ccc(Br)cc3c2=O)cc1,8
2,CC(C)c1ccc(-n2c(=O)oc3ccc(Cl)cc3c2=O)cc1,16
3,CC(C)c1ccc(-n2c(=O)oc3cc(Cl)ccc3c2=O)cc1,16
4,CC(C)(C)c1ccc(-n2c(=S)oc3cc(Cl)ccc3c2=S)cc1,4
5,CC(C)(C)c1ccc(-n2c(=S)oc3ccc(F)cc3c2=S)cc1,8
6,CCC(C)c1ccc(-n2c(=O)oc3ccc(Br)cc3c2=O)cc1 (stereo unspecified),8
7,CCC(C)c1ccc(-n2c(=O)oc3ccc(Cl)cc3c2=O)cc1 (stereo unspecified),16

# Tested on: Mycobacterium avium
# Test: Antimycobacterial activity against Mycobacterium avium CNCTC My 330/88 after 21 days by microdilution method
# Format: functional
# Settings: CNCTC My 330/88, 504 h
# Procedure, shortened: as §1
row,Compound,MIC [µM]
1,CC(C)c1ccc(-n2c(=O)oc3ccc(Br)cc3c2=O)cc1,16
2,CC(C)c1ccc(-n2c(=O)oc3ccc(Cl)cc3c2=O)cc1,32
3,CC(C)c1ccc(-n2c(=O)oc3cc(Cl)ccc3c2=O)cc1,16
4,CC(C)(C)c1ccc(-n2c(=S)oc3cc(Cl)ccc3c2=S)cc1,4
5,CC(C)(C)c1ccc(-n2c(=S)oc3ccc(F)cc3c2=S)cc1,1
6,CCC(C)c1ccc(-n2c(=O)oc3ccc(Br)cc3c2=O)cc1 (stereo unspecified),32
7,CCC(C)c1ccc(-n2c(=O)oc3ccc(Cl)cc3c2=O)cc1 (stereo unspecified),32

# Tested on: Mycobacterium tuberculosis
# Test: Antimycobacterial activity against Mycobacterium tuberculosis CNCTC My 331/88 after 14 days by microdilution method
# Format: functional
# Settings: CNCTC My 331/88, 336 h
# Procedure, shortened: as §1
row,Compound,MIC [µM]
1,CC(C)c1ccc(-n2c(=O)oc3ccc(Br)cc3c2=O)cc1,2
2,CC(C)c1ccc(-n2c(=O)oc3ccc(Cl)cc3c2=O)cc1,4
3,CC(C)c1ccc(-n2c(=O)oc3cc(Cl)ccc3c2=O)cc1,4
4,CC(C)(C)c1ccc(-n2c(=S)oc3cc(Cl)ccc3c2=S)cc1,0.5
5,CC(C)(C)c1ccc(-n2c(=S)oc3ccc(F)cc3c2=S)cc1,0.5
6,CCC(C)c1ccc(-n2c(=O)oc3ccc(Br)cc3c2=O)cc1 (stereo unspecified),4
7,CCC(C)c1ccc(-n2c(=O)oc3ccc(Cl)cc3c2=O)cc1 (stereo unspecified),4

# Tested on: Mycobacterium kansasii
# Test: Antimycobacterial activity against Mycobacterium kansasii 6509/96 after 21 days by microdilution method
# Format: functional
# Settings: 6509/96, 504 h
# Procedure, shortened: (§2)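 Clinical isolate that, unlike the standard strain, is not isoniazid-resistant. Tested by dilution micromethod in Šula semisynthetic medium, with compounds added in DMSO at final 1000 down to 0.25 µmol/L in twofold steps. Löwenstein-Jensen plate used as inoculum sterility and growth control. Incubated at 37 °C and read at 14 and 21 days. MIC is the lowest concentration inhibiting growth.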
row,Compound,MIC [µM]
1,CC(C)c1ccc(-n2c(=O)oc3ccc(Br)cc3c2=O)cc1,8
2,CC(C)c1ccc(-n2c(=O)oc3ccc(Cl)cc3c2=O)cc1,16
3,CC(C)c1ccc(-n2c(=O)oc3cc(Cl)ccc3c2=O)cc1,8
4,CC(C)(C)c1ccc(-n2c(=S)oc3cc(Cl)ccc3c2=S)cc1,4
5,CC(C)(C)c1ccc(-n2c(=S)oc3ccc(F)cc3c2=S)cc1,8
6,CCC(C)c1ccc(-n2c(=O)oc3ccc(Br)cc3c2=O)cc1 (stereo unspecified),16
7,CCC(C)c1ccc(-n2c(=O)oc3ccc(Cl)cc3c2=O)cc1 (stereo unspecified),16

# Tested on: Mycobacterium kansasii
# Test: Antimycobacterial activity against Mycobacterium kansasii 6509/96 after 14 days by microdilution method
# Format: functional
# Settings: 6509/96, 336 h
# Procedure, shortened: as §2
row,Compound,MIC [µM]
1,CC(C)c1ccc(-n2c(=O)oc3ccc(Br)cc3c2=O)cc1,4
2,CC(C)c1ccc(-n2c(=O)oc3ccc(Cl)cc3c2=O)cc1,8
3,CC(C)c1ccc(-n2c(=O)oc3cc(Cl)ccc3c2=O)cc1,8
4,CC(C)(C)c1ccc(-n2c(=S)oc3cc(Cl)ccc3c2=S)cc1,2
5,CC(C)(C)c1ccc(-n2c(=S)oc3ccc(F)cc3c2=S)cc1,4
6,CCC(C)c1ccc(-n2c(=O)oc3ccc(Br)cc3c2=O)cc1 (stereo unspecified),8
7,CCC(C)c1ccc(-n2c(=O)oc3ccc(Cl)cc3c2=O)cc1 (stereo unspecified),16
